Our source for the IC50 and Activity values is ChEMBL document CHEMBL1221398, “Chemical constituents of the deep reef caribbean sponges Plakortis angulospiculatus and Plakortis halichondrioides and their anti-inflammatory activities” (J Nat Prod, 2010).

Data set [1] in a line: Inhibition of NF-kappaB-mediaated transcription in human SW1353 cells by reporter gene assay. It counts as cell-based. A digest of the protocol:
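Luciferase reporter gene assay for NF-κB-mediated transcription in SW 1353 cells, with parthenolide as positive control. A luciferase construct carrying SP-1 binding sites served as a control for nonspecific transcription inhibition.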
A general note: In a reporter assay the amount or activity of a reporter protein is the signal.

Data set [2] is described as follows: Inhibition of LPS-induced NOS activity in mouse RAW264.7 cells. It counts as cell-based. A digest of the protocol:
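Mouse RAW 264.7 macrophages were stimulated with LPS. iNOS activity was read as the decrease in nitrite production relative to untreated vehicle controls, with L-NMMA as positive control. Compounds were tested up to 25 µg/mL.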

In data set [3] the test system is HL-60. The data set is described as follows: Antioxidant activity against PMA-treated human HL60 cells assessed as inhibition of ROS generation.
The test system of data set [4] is HL-60. The data set is described as follows: Cytotoxicity against human HL60 cells up to 25 ug/mL.
Data set [5] relates to RAW264.7. The data set is described as follows: Cytotoxicity against mouse RAW264.7 cells up to 25 ug/mL.
Where [6] appears, read: Homo sapiens, SW1353, read-out: IC50.

SMILES strings stand for the structures. The source made the active and inactive calls. The rule behind the calls is not given here.

Regarding `CC1=C[C@](C)(/C=C/C=C/c2ccccc2)[C@](C)(C(=O)O)[C@H]2C(C)=C[C@@H](C)[C@H]12` [22,27-DINOR-ZYGGOMPHIC ACID B], the results for the IC50 in data set [1] (setting [6]) and in data set [2] (read-out: IC50) were 27.9 µM and 30.4 µM, respectively. Also, the outcome in data set [3] was inactive. Besides, the Activity result in data set [4] and in data set [5] was “Non-toxic” in each case.
For `CC(=O)C/C(C)=C/C(C)/C=C/c1ccccc1` (centres undefined), the outcome in data set [3] was inactive. For the same molecule, the Activity result in data set [4] and in data set [5] was “Non-toxic” each time.
As for `CCC1=C[C@@H](C)[C@@H]2C(C)=C[C@@](/C=C/c3ccccc3)(CC)[C@](C)(C(=O)O)[C@@H]12` [24-NOR-SPICULOIC ACID B], the IC50 in data set [1] (setting [6]) stood at 0.47 µM; in data set [2] (read-out: IC50), 54.9 µM. Besides, the result in data set [3] was inactive. For the same molecule, the Activity entry in data set [4] and in data set [5] was “Non-toxic” each time.
For `CC1=C[C@](C)(/C=C(C)/C=C/c2ccccc2)[C@](C)(C(=O)O)[C@H]2C(C)=C[C@@H](C)[C@H]12` [27-NOR-ZYGGOMPHIC ACID B], the IC50 in data set [1] (setting [6]) was determined as 2.28 µM; in data set [2] (read-out: IC50) it was 18.6 µM. Also, the outcome in data set [3] was inactive. The Activity result in data set [4] and in data set [5] was “Non-toxic” in each case.
Take `C=C1C(=O)O[C@@H]2C3O[C@]3(C)CC/C=C(\C)CC[C@@H]12` (some centres undefined): in data set [1] (setting [6]), the IC50 was 3.3 µM. In addition, the outcome in data set [3] was inactive. In addition, the Activity entry in data set [4] and in data set [5] was “Non-toxic” throughout.
Take `CCC(O)/C(C)=C/C(C)C(O)/C(C)=C/C(C)=C/C(C)/C=C/c1ccccc1` (centres undefined): the IC50 worked out at 25.6 µM in data set [1] (setting [6]) and 64.1 µM in data set [2] (read-out: IC50). For the same molecule, in data set [3], the outcome was inactive. Besides, the Activity entry in data set [4] and in data set [5] was “Non-toxic” each time.
As to `CNC(=N)NCCC[C@H](N)C(=O)O` [TILARGININE], the IC50 in data set [2] (read-out: IC50) is over 101 µM. The result in data set [3] was inactive. Besides, the Activity result in data set [4] and in data set [5] was “Non-toxic” throughout.
As for `CCC1=C[C@@H](C)[C@@H]2C(C)=C[C@](C)(/C=C/C=C/c3ccccc3)[C@](C)(C(=O)O)[C@@H]12` [22-NOR-ZYGGOMPHIC ACID B], the IC50 entry in data set [1] (sw1353) is “Not Active”; in data set [2] (read-out: IC50), 19.9 µM. In addition, in data set [3], the outcome was inactive. Moreover, the Activity entry in data set [4] and in data set [5] was “Non-toxic” each time.
For `CC(=O)/C=C(/C)C(=O)/C(C)=C/C(C)=C/C(C)/C=C/c1ccccc1` (centres undefined), the outcome in data set [3] was inactive. For the same molecule, the Activity entry in data set [4] and in data set [5] was “Non-toxic” each time.
For `CCC1=C[C@@](/C=C/c2ccccc2)(CC)[C@](C)(C(=O)O)[C@H]2C(CC)=C[C@@H](C)[C@H]12` [SPICULOIC ACID B], the IC50 in data set [1] (setting [6]) was 27.2 µM; in data set [2], “Not Active”. In data set [3], the outcome was inactive. Also, the Activity result in data set [4] and in data set [5] was “Non-toxic” each time.
On to `CCC1=C[C@@H](C)[C@@H]2C(C)=C[C@](C)(/C=C(C)/C=C/c3ccccc3)[C@](C)(C(=O)O)[C@@H]12` [ZYGGOMPHIC ACID B], for which the results for the concentration for half-maximal inhibition (IC50) in data set [1] (setting [6]) and in data set [2] (read-out: IC50) were 25.8 µM and over 64.1 µM, respectively. Besides, the result in data set [3] was inactive. Besides, the Activity entry in data set [4] and in data set [5] was “Non-toxic” in each case.

In general, IC50 refers to the point on the concentration scale where inhibition reaches its midpoint.
